Measurements reported in ChEMBL document CHEMBL4834419 (J Med Chem, 2021).
≈ marks a conversion by molar mass, not a printed value.

Legend:
[1] = target: T1, Retinoic acid receptor RXR-alpha (Homo sapiens, UniProt P19793); test: Agonist activity at human RXRalpha transfected in human HEK293T cells co-expressing pFR/pRL-Luc incubated for 14 to 16 hrs by hybrid reporter gene assay; type: cell-based
T1 sequence (P19793 whole entry): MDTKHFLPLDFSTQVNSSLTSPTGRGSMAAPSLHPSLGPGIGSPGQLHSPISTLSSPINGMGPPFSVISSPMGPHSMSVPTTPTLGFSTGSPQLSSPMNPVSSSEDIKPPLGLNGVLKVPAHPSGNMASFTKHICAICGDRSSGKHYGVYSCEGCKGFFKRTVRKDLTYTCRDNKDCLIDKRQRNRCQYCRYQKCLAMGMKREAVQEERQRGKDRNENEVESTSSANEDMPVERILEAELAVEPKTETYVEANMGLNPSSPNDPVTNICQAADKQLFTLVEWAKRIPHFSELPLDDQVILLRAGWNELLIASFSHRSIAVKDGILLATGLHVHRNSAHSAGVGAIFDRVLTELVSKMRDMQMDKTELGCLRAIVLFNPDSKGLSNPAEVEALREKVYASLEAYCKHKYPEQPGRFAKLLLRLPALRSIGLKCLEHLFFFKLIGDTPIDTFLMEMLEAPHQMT

[2] = target: T2, Retinoic acid receptor alpha (Homo sapiens) (UniProt P10276); test: Agonist activity against human RARalpha in human HEK293T cells co-expressing pFR/pRL-Luc assessed as receptor activation at 10 uM incubated for 14 to 16 hrs by hybrid reporter gene assay relative to bexarotene; type: cell-based; conditions: filed as agonist, time 14-16 hrs
T2 sequence (whole entry): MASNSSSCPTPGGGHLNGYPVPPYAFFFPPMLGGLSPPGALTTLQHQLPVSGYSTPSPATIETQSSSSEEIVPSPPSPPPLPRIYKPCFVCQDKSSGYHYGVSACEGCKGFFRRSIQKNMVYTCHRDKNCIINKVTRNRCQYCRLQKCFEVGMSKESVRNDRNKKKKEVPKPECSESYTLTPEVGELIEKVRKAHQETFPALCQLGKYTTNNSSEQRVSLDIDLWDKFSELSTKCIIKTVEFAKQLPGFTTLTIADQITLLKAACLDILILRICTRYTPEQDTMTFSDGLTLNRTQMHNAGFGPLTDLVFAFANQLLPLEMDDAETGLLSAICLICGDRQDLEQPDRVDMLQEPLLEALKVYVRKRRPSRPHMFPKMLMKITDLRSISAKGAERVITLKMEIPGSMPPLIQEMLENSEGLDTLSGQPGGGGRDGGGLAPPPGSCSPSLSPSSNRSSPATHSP
Summary of the method: (§1)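 Gal4 hybrid reporter assay in HEK293T cells, seeded 24 h before transfection (Lipofectamine LTX, Opti-MEM) with pFR-Luc, pRL-SV40 and pFA-CMV plasmid carrying the hinge region and LBD of the human receptor. After 5 h, compound added in 0.1% DMSO, with 0.1% DMSO alone as untreated control. Dual-Glo luciferase read after 14−16 h; firefly/renilla normalized; duplicates, ≥2 independent experiments.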

[3] = Half life in mouse at 10 mg/kg, po; type: ADME, organism-based; conditions: in vivo
Summary of the method: (§2)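 Mice, n = 3, received a single oral dose of 10 mg/kg in water with 1% hydroxypropyl methylcellulose/Tween 80 (99:1). Tail-vein blood was drawn at 30 and 60 min and tissue collected at 3 h. Compound was quantified by LC−MS and PK derived by noncompartmental analysis.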

[4] = target: T3, Retinoic acid receptor RXR-beta (Homo sapiens, UniProt P28702); test: Agonist activity at human RXRbeta transfected in human HEK293T cells co-expressing pFR/pRL-Luc incubated for 14 to 16 hrs by hybrid reporter gene assay; type: cell-based
T3 sequence (P28702 whole entry): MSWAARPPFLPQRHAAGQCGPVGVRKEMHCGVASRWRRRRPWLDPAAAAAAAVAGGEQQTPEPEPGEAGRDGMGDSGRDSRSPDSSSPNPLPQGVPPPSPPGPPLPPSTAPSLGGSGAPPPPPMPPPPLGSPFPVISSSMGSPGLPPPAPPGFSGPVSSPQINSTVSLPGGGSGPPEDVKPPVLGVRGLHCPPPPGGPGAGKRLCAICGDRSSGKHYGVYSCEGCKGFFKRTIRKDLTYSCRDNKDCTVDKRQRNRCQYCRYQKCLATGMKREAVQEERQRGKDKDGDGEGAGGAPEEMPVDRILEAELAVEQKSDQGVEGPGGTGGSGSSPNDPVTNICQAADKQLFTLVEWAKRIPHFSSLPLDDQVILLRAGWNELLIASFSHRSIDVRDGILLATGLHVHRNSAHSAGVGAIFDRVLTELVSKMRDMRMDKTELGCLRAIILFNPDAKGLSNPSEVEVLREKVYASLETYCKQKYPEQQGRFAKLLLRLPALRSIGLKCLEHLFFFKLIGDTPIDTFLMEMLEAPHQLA

[5] = Plasma concentration in mouse at 10 mg/kg, po measure after 3 hrs; type: ADME, organism-based; summary of the method: as §2
[6] = target: T4, Peroxisome proliferator-activated receptor alpha (Homo sapiens) (UniProt Q07869); test: Agonist activity against human PPARalpha in human HEK293T cells co-expressing pFR/pRL-Luc assessed as receptor activation at 10 uM incubated for 14 to 16 hrs by hybrid reporter gene assay relative to bexarotene; type: cell-based; conditions: filed as agonist, time 14-16 hrs; summary of the method: as §1
T4 sequence (whole entry): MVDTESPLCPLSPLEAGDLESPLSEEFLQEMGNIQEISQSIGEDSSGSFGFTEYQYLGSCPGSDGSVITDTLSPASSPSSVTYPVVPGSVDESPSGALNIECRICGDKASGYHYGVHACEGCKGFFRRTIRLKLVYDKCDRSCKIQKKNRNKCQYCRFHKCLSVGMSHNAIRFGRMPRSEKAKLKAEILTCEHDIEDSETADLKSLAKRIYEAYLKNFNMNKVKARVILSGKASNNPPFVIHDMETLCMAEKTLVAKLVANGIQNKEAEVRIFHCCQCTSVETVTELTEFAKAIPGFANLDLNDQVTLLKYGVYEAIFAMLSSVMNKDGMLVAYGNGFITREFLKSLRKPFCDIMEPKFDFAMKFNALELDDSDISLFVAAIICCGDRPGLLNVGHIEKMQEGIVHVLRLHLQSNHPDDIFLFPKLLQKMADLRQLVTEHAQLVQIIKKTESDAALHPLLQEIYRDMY

[7] = Aqueous solubility of compound in pH 8 phosphate buffer incubated for 1 hr by HPLC analysis; type: physicochemical; conditions: phosphate buffer, pH 8
Summary of the method: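 Solubility was measured with 3 mg compound in 2 mL 0.1 M phosphate buffer, pH 8, shaken 1 h at 37 °C. The mixture was pressed through a Uniprep filter and the dissolved compound in the filtrate quantified by HPLC against an external calibration; three independent experiments.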

[8] = target: T5, Retinoic acid receptor RXR-alpha (Homo sapiens) (UniProt P19793); test: Agonist activity against human RXRalpha in human HEK293T cells co-expressing pFR/pRL-Luc assessed as receptor activation at 10 uM incubated for 14 to 16 hrs by hybrid reporter gene assay relative to bexarotene; type: cell-based; conditions: filed as agonist, time 14-16 hrs; summary of the method: as §1
T5 sequence (whole entry): T1 sequence (P19793 whole entry)

Compound: O=C(O)CCCc1cc(-c2cc(Cl)cc(Cl)c2)n(-c2ccccc2)n1
- EC50 [1]: 0.25 µM
- Activity [2]: 1%
- half-life [3]: > 3 h
- EC50 [4]: 0.35 µM
- concentration at 3 h [5]: 35 µg/mL
- Activity [6]: 2%
- solubility at 1 h [7]: 0.021 mg/mL (≈ 56 µM)
- Activity [8]: 21%
